Among all 3,500 compounds or so, about 1,400 (40%) were called active.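 How the source made its calls: active means activation above the solvent-only control well mean plus 3 SD, averaged across control plates (cut at about 5.2% in these data); inactive means the rest.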 The set was probably picked from earlier hits. The list is a sample of the results.

This assay can be described thus: GAL4-VP16 luciferase reporter activation, counter-screen for SMARCA2 (BRM) activator project, cell-based, pG5luc, luminescence, high throughput (AID 686939). Particulars: HEK293 GAL4-VP16 pG5luc reporter, at 9.1 µM, stronger effect = higher value, scaled: DMSO wells 0%, SAHA wells 100%. The method in brief: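 system = 293 cells carrying GAL4-VP16 plus UAS-luciferase reporter | input = 2,500 transfected 293 cells per well | doses = one dose, 9.1 µM nominal | incubation = 24 h exposure, 37 °C, 5% CO2, One-Glo 15 min RT | measured by = One-Glo luciferase luminescence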
Background: Reporter assays use an easily measured gene product as a stand-in for the process of interest.
Turning to `COCC(C)n1c(SCc2ccc(C(=O)OC)o2)nc2ccccc2c1=O` (centres undefined), the activation is 2.22% (inactive).

In the case of `Cc1ccc(-c2nc3ccc(Br)cn3c2Cc2ccccc2C(F)(F)F)cc1`, the activation is 7.09% (active).

With `Cc1ccnc(NC(=O)C2CCN(S(=O)(=O)c3c(C)c(C)cc(C)c3C)CC2)c1`, the activation is 1.57% (inactive).

`Cc1noc(C)c1S(=O)(=O)N(C)C[C@H]1Oc2c(NC(=O)Nc3ccc4c(c3)OCO4)cccc2C(=O)N([C@H](C)CO)C[C@@H]1C`: the activation was 0.03% (inactive).

Regarding `O=C(Nc1ccc(F)cc1)c1cc2c(s1)CCCC2`, the activation is 10.8% (active).

With `Fc1ccc(CNc2nc3ccccc3n3nnnc23)cc1`, the activation was 2.47% (inactive).

Consider `O=C(O)c1cccc(N=NN2CCCCCC2)c1`, for which the activation was 13.9% (active).

As to `O=C(CSc1nc2ccccc2[nH]1)c1cccs1`, the activation was 13.1% (active).

Regarding `Cc1cc(=O)[nH]c(N/N=C/c2ccc3c(c2)OCCO3)n1`, the activation is 3.2% (inactive).

For `Cc1cc(C)n2nc(CNS(=O)(=O)c3c(F)c(F)c(F)c(F)c3F)nc2n1`, the activation is 1.55% (inactive).

For `COc1ccc(S(=O)(=O)NC(C)C(=O)N2CCCCCC2)cc1` (centres undefined), the activation is -0.22% (inactive).

On to `CC(C)C[C@H]1CNC(=O)C(=O)N1C[C@H]1CCCN1C[C@H](Cc1ccc(O)cc1)N1C[C@H](CC(C)C)N(CC2CCCCCC2)C(=O)C1=O`, for which the activation is 0.47% (inactive).

Take `Cc1ccc(S(=O)(=O)c2c[nH]c3ccc(Cl)cc3c2=O)cc1`: the activation was -0.72% (inactive).

Take `COc1ccccc1C1=Nc2cccc3cccc(c23)N1`: the activation was 2.12% (inactive).

Consider `CCC(=O)Nc1ccc2nn(-c3ccc(F)cc3)nc2c1`, for which the activation is 7.66% (active).

As for `Cc1ccccc1C#CC1=CC(=O)CC(C)(C)C1`, the activation is 1.83% (inactive).

Regarding `Cc1ccc(-c2nc3ccc(Cl)cn3c2Cc2ccccc2)cc1`, the activation was 5.49% (active).

With `O=C1/C(=C\c2ccc([N+](=O)[O-])cc2)CS(=O)(=O)C/C1=C/c1ccc([N+](=O)[O-])cc1`, the activation is -4.02% (inactive).

Turning to `NS(=O)(=O)c1ccccc1NC(=O)c1c(O)c2ccccc2[nH]c1=O`, the activation was 14.3% (active).

Take `CCNC(=S)N1CCN(c2ncccn2)CC1`: the activation was -0.27% (inactive).

For `CN(C)C(CNC(=O)c1ccc(OCc2cn3ccccc3n2)cc1)c1ccco1` (centres undefined), the activation is 3.42% (inactive).

For the compound `Cn1cc(/C=C/C(=O)N2CCCC(C(=O)c3ccc(C(F)(F)F)cc3)C2)cn1` (centres undefined), the activation was 0.52% (inactive).

In the case of `CC(=O)c1sc(N/N=C\c2ccc(C)cc2)nc1C`, the activation is 6.19% (active).

In the case of `CC(C)Cc1nnc(NC(=O)CCNC(=O)c2ccccc2Cl)s1`, the activation is -0.47% (inactive).

As to `O=C(Nc1ccc2nccnc2c1)c1ccco1`, the activation was 6.58% (active).

As for `Cc1nc(N=C(N)N)nc2c(C)cccc12`, the activation is 0.25% (inactive).

As for `O=C(CCCCCn1c(=S)[nH]c2ccsc2c1=O)NC1CCCCC1`, the activation is -0.19% (inactive).

In the case of `CC(=O)c1cccc(-c2cnc3c(NC=O)cc(-c4ccc(N5CCN(C)CC5)cc4)cn23)c1`, the activation was 2.83% (inactive).

On to `O=C(Cn1ncc(N2CCCC2)c(Br)c1=O)c1ccc(Cl)cc1`, for which the activation was 5.53% (active).

These data come from PubChem BioAssay AID686939 (The Scripps Research Institute Molecular Screening Center, 2013).
